Results from ChEMBL document CHEMBL1122666, “Bile acids with a cyclopropyl-containing side chain. 1. Preparation and properties of 3 alpha, 7 beta-dihydroxy-22,23-methylene-5 beta-cholan-24-oic acid” (J Med Chem, 1984).
Values after ≈ are worked out from the molar mass of the structure shown.

Tests used:
Rattus norvegicus [1] = organism: Rattus norvegicus; test: Compound was evaluated for Bile flow; assay type: functional
In short: (§1)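 Male Sprague–Dawley rats (300-330 g) were anesthetized with ethyl carbamate and the bile was collected. Bile acids were given i.v. as sodium salts via the femoral vein at 50 mg per animal, five rats per group, and bile was sampled at 15-min intervals. Flow volume and bile acid, cholesterol and phospholipid concentrations were measured by enzymatic assays. Controls were five rats; values are mean ± SD.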

Rattus norvegicus [2] = organism: Rattus norvegicus; test: Compound was evaluated for Bile acid secretion; assay type: functional; in short: as §1
[3] = Compound was evaluated for physico-chemical property of Water solubility (bile acid) at 25 degree C; assay type: ADME
In short: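 For solubility, solutions were held for 1 month, filtered through 0.22 µm, and methanol was added to prevent crystallization. Dissolved bile acid was quantified enzymatically with 3α-hydroxysteroid dehydrogenase.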

Rattus norvegicus [4] = organism: Rattus norvegicus; test: Compound was evaluated for Cholesterol secretion; assay type: functional; in short: as §1
[5] = biological target: Serum albumin (Homo sapiens) (UniProt P02768); test: Compound was evaluated for Albumin affinity constant
Rattus norvegicus [6] = organism: Rattus norvegicus; test: Compound was evaluated for Phospholipid secretion; assay type: functional; in short: as §1
Rattus norvegicus [7] = organism: Rattus norvegicus; test: Compound was evaluated for Percent hepatic uptake; assay type: functional
In short: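 Single-pass isolated perfused rat liver; perfusate Krebs-Ringer bicarbonate pH 7.4 with glucose and 3% w/v fatty-acid-free bovine serum albumin, Evans blue (1 mg/g liver) as flow/recovery marker. 200 μL of 10-µmol/L bile acid injected; outflow collected at 10-s intervals, bile acid measured enzymatically (3α-hydroxysteroid dehydrogenase), Evans blue at 610 nm. Outflow corrected for Evans blue; uptake = 100% − outflow.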

[8] = Compound was evaluated for physico-chemical property of Critical micellar concentration (CMC); assay type: ADME
In short: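 For the CMC, sodium salt solutions from 0.1 to 100 mmol were adjusted to pH 8.00 with NaOH and rotated for 1 day at room temperature in the dark with excess Azulene or Orange OT dye. After 0.22-µm filtration, absorbance was read at 580 or 490 nm and plotted against bile salt concentration. Values are mean ± SD of five determinations.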

[9] = Compound was evaluated for physico-chemical property of Constant, pKa; assay type: physicochemical

## CC(C1CC1C(=O)O)C1CC[C@H]2[C@@H]3[C@@H](O)CC4C[C@H](O)CCC4(C)[C@H]3CCC12C (some centres not stated)
Rattus norvegicus [1]
  Bile flow: 1.68 mL/h
Rattus norvegicus [2]
  Secretion: 97 µM/h/kg
[3]
  solubility: 11.8 µM (≈ 4.77 µg/mL)
Rattus norvegicus [4]
  Secretion: 2.7 µM/h/kg
[5]
  Affinity constant: 68000 l M-1
Rattus norvegicus [6]
  Secretion: 9.5 µM/h/kg
Rattus norvegicus [7]
  Intake: 46%
[8]
  CMC: 15.5 mM
[9]
  pKa: 5.01

## C[C@H](CCC(=O)O)[C@H]1CC[C@H]2[C@@H]3[C@@H](O)C[C@@H]4C[C@H](O)CC[C@]4(C)[C@H]3CC[C@]12C [URSODIOL]
Rattus norvegicus [1]
  Bile flow: 1.08 mL/h
Rattus norvegicus [2]
  Secretion: 98 µM/h/kg
[3]
  solubility: 9 µM (≈ 3.53 µg/mL)
Rattus norvegicus [4]
  Secretion: 2.12 µM/h/kg
Rattus norvegicus [6]
  Secretion: 6.47 µM/h/kg
Rattus norvegicus [7]
  Intake: 50%
[8]
  CMC: 19 mM
[9]
  pKa: 5.08
